Assay results taken from ChEMBL document CHEMBL3414514, “Synthesis and pharmacological evaluation of novel bisindole derivatives bearing oximes moiety: identification of novel proapoptotic agents” (Eur J Med Chem, 2015).
Calls of active or inactive are those of the source. The calls are words filed in the database; no cut-off is given here.

What was measured:
[1] = test system: T-24; assay: Induction of apoptosis in human T24 cells assessed as necrotic cells at 5 to 20 uM after 24 hrs by AO/EB staining-based fluorescence microscopic analysis; type: functional, cell-based
Outline: (§1)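 T24 cells seeded at 5 × 10^4 cells/mL on cover slips. Medium was replaced with fresh medium containing 10% FBS and compound at 5, 10 or 20 µM for 24 h. Cover slips were inverted onto AO/EB stain and viewed by fluorescence microscopy. Live cells score uniform green, early apoptotic green-yellow, late apoptotic orange, and necrotic orange without condensed chromatin. Untreated cells served as control.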

[2] = Induction of apoptosis in human T24 cells assessed as cytC upregulation at IC50 after 24 hrs by qRT-PCR analysis relative to control; type: functional, cell-based; details: T-24
[3] = Cytotoxicity against human SKOV3 cells after 2 days by MTT assay; type: functional, cell-based; details: SK-OV-3, 48 h
Outline: (§2)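 Cells grown in medium with 10% heat-inactivated FBS at 37 C under 5% CO2. Compounds dissolved in medium with 1% DMSO; controls received 1% DMSO. After 2 days, MTT (10 mg/mL) added for 4 h, formazan dissolved in DMSO and absorbance read at 570/630 nm. Survival taken relative to negative control; IC50 by Bliss method (n = 5), at least three independent experiments.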

[4] = test system: T-24; assay: Induction of apoptosis in human T24 cells assessed as increase in caspase-7 protein expression at 20 uM after 6 to 24 hrs by Western blotting analysis; type: functional, cell-based
[5] = test system: T-24; assay: Induction of apoptosis in human T24 cells assessed as increase in caspase-9 protein expression at 20 uM after 6 to 24 hrs by Western blotting analysis; type: functional, cell-based
[6] = Cell cycle arrest in human T24 cells assessed as accumulation at G1 phase at 20 uM after 48 hrs by Rnase A/propidium iodide staining-based flow cytometry (reference value: 34.43%); type: functional; details: T-24
[7] = test system: T-24; assay: Induction of apoptosis in human T24 cells assessed as reduction in Bcl2 protein expression after 6 to 24 hrs by Western blotting analysis; type: functional, cell-based
Outline: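 T24 cells exposed at 20 µM for 6, 12 and 24 h, then lysed in ice-cold RIPA with protease and phosphatase inhibitors. Protein was quantified by Bradford, and 30 µg per lane was run on 12% SDS-PAGE and transferred to PVDF. Membranes were blocked 2 h, probed with primary antibody at 4 °C overnight, then HRP secondary (1:2000) for 1 h, with chemiluminescent detection.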

[8] = Induction of apoptosis in human T24 cells assessed as AIF upregulation at IC50 after 24 hrs by qRT-PCR analysis relative to control; type: functional, cell-based; details: T-24
[9] = test system: T-24; assay: Induction of apoptosis in human T24 cells assessed as increase in Bax protein expression after 6 to 24 hrs by Western blotting analysis; type: functional, cell-based
[10] = Cell cycle arrest in human T24 cells assessed as reduction in Cyclin E level after 24 hrs by Western blotting analysis; type: functional, cell-based; details: T-24
Outline: (§3)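 T24 cells treated at […] for 24 h and lysed in ice-cold RIPA buffer with protease inhibitors and NaF. Protein measured by Bradford; 30 micrograms per lane run on 12% SDS-PAGE and transferred to PVDF. Blocked 2 h at room temperature, primary antibody overnight at 4 C, HRP secondary (1:2000) 1 h, chemiluminescence detection.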

[11] = Cell cycle arrest in human T24 cells assessed as accumulation at G2 phase at 10 uM after 48 hrs by Rnase A/propidium iodide staining-based flow cytometry (reference value: 3.58%); type: functional; details: T-24
Outline: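 T24 cells exposed to […] for 48 h, washed with ice-cold PBS, then fixed and permeabilized overnight in ice-cold 70% ethanol. RNase A (100 mg/mL) treatment at 37 C for 30 min, then PI staining (1 mg/mL) in the dark at 4 C for 30 min. Flow cytometry gave the percentage of cells in G1, S and G2 phase.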

[12] = test system: T-24; assay: Induction of apoptosis in human T24 cells assessed as necrotic cells at 10 uM after 24 hrs by annexin-V-FITC/propidium iodide staining-based flow cytometry (reference value: 1.66%); type: functional
[13] = Cell cycle arrest in human T24 cells assessed as reduction in CDK2 level after 24 hrs by Western blotting analysis; type: functional, cell-based; details: T-24; outline: as §3
[14] = test system: T-24; assay: Induction of apoptosis in human T24 cells assessed as late apoptotic cells at 10 uM after 24 hrs by annexin-V-FITC/propidium iodide staining-based flow cytometry (reference value: 2.08%); type: functional
[15] = test system: T-24; assay: Induction of apoptosis in human T24 cells assessed as increase in intracellular ROS level at 5 to 20 uM after 24 hrs by DCFH/DA staining-based fluorescence microscopic analysis; type: functional, cell-based
[16] = test system: HepG2; assay: Cytotoxicity against human HepG2 cells after 2 days by MTT assay; type: functional, cell-based; details: HepG2, 48 h; outline: as §2
[17] = test system: T-24; assay: Induction of apoptosis in human T24 cells assessed as cytochrome C accumulation in cytosol at 20 uM after 6 to 24 hrs by Western blotting analysis; type: functional, cell-based
[18] = test system: T-24; assay: Induction of apoptosis in human T24 cells assessed as viable cells at 20 uM after 24 hrs by annexin-V-FITC/propidium iodide staining-based flow cytometry (reference value: 93.5%); type: functional; details: T-24, 24 h, read-out: Activity
[19] = test system: T-24; assay: Induction of apoptosis in human T24 cells assessed as necrotic cells at 5 uM after 24 hrs by annexin-V-FITC/propidium iodide staining-based flow cytometry (reference value: 1.66%); type: functional
[20] = Induction of apoptosis in human T24 cells assessed as caspase-8 upregulation at IC50 after 24 hrs by qRT-PCR analysis relative to control; type: functional, cell-based; details: T-24
[21] = test system: T-24; assay: Induction of apoptosis in human T24 cells assessed as pycnosis at 5 to 20 uM after 24 hrs by AO/EB staining-based fluorescence microscopic analysis relative to control; type: functional, cell-based; outline: as §1
[22] = test system: T-24; assay: Induction of apoptosis in human T24 cells assessed as membrane blebbing at 5 to 20 uM after 24 hrs by AO/EB staining-based fluorescence microscopic analysis relative to control; type: functional, cell-based; outline: as §1
[23] = test system: T-24; assay: Induction of apoptosis in human T24 cells assessed as fragmented nuclei after 24 hrs by Hoechst 33258 staining-based fluorescence microscopic analysis relative to control; type: functional, cell-based
Outline: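 T24 cells on cover slips treated at […] for 24 h; untreated cells as control. Fixed in 4% paraformaldehyde for 10 min, PBS washes, Hoechst 33258 for 5 min. Nuclei imaged by fluorescence microscopy, excitation 350 nm, emission 460 nm.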

[24] = Induction of apoptosis in human T24 cells assessed as Bcl2 upregulation after 24 hrs by qRT-PCR analysis; type: functional, cell-based; details: T-24
Outline: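 T24 cells treated at […] for 24 h before RNA extraction. SYBR Green qRT-PCR with 500 nM primers: 2 min at 50 C, 10 min at 95 C, then 40 cycles of 15 s at 95 C and 1 min at 60 C. Expression by the ΔCt method against actin, normalized to untreated cells; run in triplicate.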

[25] = Cytotoxicity against human SPCA2 cells after 2 days by MTT assay; type: functional, cell-based; details: SPCA2, 48 h; outline: as §2
[26] = test system: HUVEC; assay: Cytotoxicity against human HUVEC cells after 2 days by MTT assay; type: cell-based; details: 48 h; outline: as §2
[27] = test system: T-24; assay: Induction of apoptosis in human T24 cells assessed as early apoptotic cells at 10 uM after 24 hrs by annexin-V-FITC/propidium iodide staining-based flow cytometry (reference value: 2.74%); type: functional

**Q.** Which results are given for `COc1ccc2c(c1)/C(=N\O)C(c1c[nH]c3ccc(OC)cc13)=N2`?
**A.** Activity [1]: inactive; fold change (FC) [2]: 8.09; IC50 [3]: 12.5 µM; Activity [4]: Active; Activity [5]: Active; Activity [6]: 66.9%; Activity [7]: Dose-dependent effect; fold change (FC) [8]: 4.47; Activity [9]: Dose-dependent effect; Activity [10]: Dose-dependent effect; Activity [11]: 5.47%; Activity [12]: 1.22%; Activity [13]: Dose-dependent effect; Activity [14]: 7.06%; Activity [15]: Active; IC50 [16]: 9.92 µM; Activity [17]: Active; viability at 20 µM [18]: 58.1%; Activity [19]: 1.18%; fold change (FC) [20]: 8.03; Activity [21]: Active; Activity [22]: Active; Activity [23]: Dose-dependent effect; Activity [24]: Dose-dependent effect; IC50 [25]: 7.73 µM; IC50 [26]: > 100 µM; Activity [27]: 11.9%
